# Measured values collected from several papers.
# Each line is one published result; the experiments were not run side by side.
# Target: Casein kinase I isoform gamma-1 (CSNK1G1, Homo sapiens, UniProt Q9HCP0)
SMILES,effect on,method,tested at,remaining binding
Cc1cnn2ncc(-c3ccnc(N(C)C)n3)c2c1,binding,,1 µM,73%
CC(=O)c1c(NS(C)(=O)=O)c2cc(-c3ccc(Cl)cc3)c(-c3ccc(Cl)cc3Cl)nc2n(C)c1=O,cell-free assay,competition with immobilised ligand,1 µM,92%
Nc1ncc2c(n1)-c1c([nH]c3ccc(C#CC4CC4)cc13)CCCC2,binding,competition with immobilised ligand,1 µM,79%
Cn1nc(C(=O)NCc2ccc(C(=O)O)cc2)cc1-c1ccc2[nH]ccc2c1,cell-free assay,competition with immobilised ligand,0.1 µM,91%
O=C(Nc1c[nH]nc1C(=O)NC1CCNCC1)c1cc(F)cc(F)c1,binding,competition with immobilised ligand,1 µM,89%
COc1ncc2cc3ccccc3nc2c1C#N,cell-free assay,competition with immobilised ligand,5 µM,100%
NS(=O)(=O)c1cc(NC(=O)Cc2ccccc2)ccc1Oc1cccc(Cl)c1,cell-free assay,competition with immobilised ligand,1 µM,89%
CN(C)c1nccc(-c2cnn3ncccc23)n1,binding,,1 µM,100%
FC(F)(F)Oc1cccc(-c2cnc3ccc(-c4ccncc4)nn23)c1,cell-free assay,competition with immobilised ligand,5 µM,67%
CN(C)c1ncc(F)c(-c2cnn3ncccc23)n1,binding,,1 µM,74%
O=C(c1ccc(Nc2ncc(Cl)c(-c3ccc(Cl)s3)n2)cc1)N1CCC(N2CCCC2)CC1,binding,competition with immobilised ligand,1 µM,80%
COc1cnc(Nc2cccc(S(N)(=O)=O)c2)nc1N1CCN(c2ccccc2)CC1,binding,competition with immobilised ligand,1 µM,100%
CN(C)c1ncnc(-c2ccc3nc(Nc4cc(CN5CCN(C(=O)CC(F)(F)F)CC5)ccn4)[nH]c3c2)c1Cl,cell-free assay,competition with immobilised ligand,1 µM,76%
O=C(c1ccc(Nc2nccc(-c3cc4ccccc4s3)n2)cc1)N1CCC(N2CCCC2)CC1,binding,competition with immobilised ligand,1 µM,88%
CCCCN(CCCC)C(=O)CN1C[C@H](c2cc(OC)c3c(c2)OCO3)[C@@H](C(=O)O)[C@@H]1CC(C)(C)CCC,cell-free assay,competition with immobilised ligand,1 µM,100%
C[C@@H]1CCN(c2nccc(-c3cnn4ncccc34)n2)C1,binding,,1 µM,87%
O=C(NCCCN1CCOCC1)c1ccc(Nc2ncc(Cl)c(-c3ccc(Cl)s3)n2)cc1,binding,competition with immobilised ligand,1 µM,88%
N[C@@H]1CCN(c2nccc(-c3cnn4ncccc34)n2)C1,binding,,1 µM,100%
c1cncc(-c2cccc(Nc3nccc(NC4CCCCC4)n3)c2)c1,binding,competition with immobilised ligand,10 µM,89%
